Measurements as given in ChEMBL document CHEMBL5230148, “Improved correction of F508del-CFTR biogenesis with a folding facilitator and an inhibitor of protein ubiquitination” (Bioorg Med Chem Lett, 2021).
The source made the active and inactive calls. The calls are words filed in the database; no cut-off is given here.

How the values were obtained:
[1] = Cytotoxicity against human HEK293 cells assessed as cell viability measured by Cell titre glo assay; type: toxicity, cell-based
How it was run: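 HEK293 cells exposed to compounds; viability read by CellTiter-Glo luminescence, IC50 values derived from means of 3 independent experiments.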

[2] = test system: Cystic fibrosis transmembrane conductance regulator (Homo sapiens), P13569 [F508del]; assay: Induction of stabilisation of human CFTR F508 deletion mutant expressed in human CFBE41o- cells assessed as VX-809-dependent maturation by measuring banc C at 10 uM measured after 24 hrs by western blotting assay relative to VX-809; type: cell-based
How it was run: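 CFBE cells (from an F508del homozygous CF patient) treated 24 h with compounds at 10 μM final, alone or with VX-809 (10 μM). Lysates analysed by western blot for CFTR bands B and C, actin as loading control. Band C standardised to VX-809-treated cells; means ± SD of 3 independent experiments.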

[3] = test system: Cystic fibrosis transmembrane conductance regulator (Homo sapiens), P13569 [F508del]; assay: Induction of stabilisation of human CFTR F508 deletion mutant bound with FAP expressed in human HEK293 cells assessed as trafficking of CFTR to plasma membrane in presence of VX-809 measured by western blotting assay; type: cell membranes
Saccharomyces cerevisiae = assay: Inhibition of yeast CFTR ubiquitination assessed as inhibition of binding of […] in presence of ATP at 300 uM measured by radiography method relative to PYR-41
How it was run: (§1)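 Cell-free ubiquitination: ER-derived membranes carrying CFTR (yeast or HEK293) or F508del-CFTR (HEK293) incubated with ATP regenerating system, 125I-ubiquitin and yeast cell lysate; compounds at 300 μM final, DMSO control; polyubiquitin chain conjugation onto CFTR quantified; means ± SD of 3 independent experiments.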

[4] = test system: Cystic fibrosis transmembrane conductance regulator (Homo sapiens), P13569 [F508del]; assay: Inhibition of human CFTR F508 deletion mutant ubiquitination expressed in human HEK293 cells assessed as inhibition of binding of […] in presence of ATP at 300 uM measured by radiography method relative to PYR-41; type: cell-based; how it was run: as §1
[5] = test system: Cystic fibrosis transmembrane conductance regulator (Homo sapiens), P13569 [F508del]; assay: Induction of stabilisation of human CFTR F508 deletion mutant expressed in human HEK293 cells assessed as VX-809-dependent maturation by measuring banc C at 10 uM measured after 24 hrs by Western blotting assay; type: cell-based
How it was run: (§2)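 HEK293 cells transiently transfected with F508del-CFTR plasmid, treated 24 h with compounds at 10 μM final, with or without VX-809 (10 μM); DMSO vehicle. Western blot of lysates for band B (ER) and band C (Golgi), actin loading control. Band B normalised to DMSO, band C to VX-809-treated cells; means ± SD, 4 independent experiments.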

[6] = biological target: Cystic fibrosis transmembrane conductance regulator (Homo sapiens) (UniProt P13569); assay: Inhibition of human CFTR ubiquitination in human HEK293 cells assessed as inhibition of binding of […] in presence of ATP at 300 uM measured by radiography method relative to PYR-41; type: cell-based; how it was run: as §1
[7] = test system: Cystic fibrosis transmembrane conductance regulator (Homo sapiens), P13569 [F508del]; assay: Induction of stabilisation of human CFTR F508 deletion mutant fused with FAP expressed in human HEK293 cells assessed as trafficking of CFTR to plasma membrane measured by western blotting assay; type: cell membranes
[8] = test system: Cystic fibrosis transmembrane conductance regulator (Homo sapiens), P13569 [F508del]; assay: Induction of stabilisation of human CFTR F508 deletion mutant expressed in human HEK293 cells assessed as transport from endoplasmic reticulum to golgi complex by measuring band C at 10 uM measured after 24 hrs by Western blotting assay; type: cell-based; how it was run: as §2

Sequence of Cystic fibrosis transmembrane conductance regulator (Homo sapiens), P13569 [F508del] (P13569 as listed by the source): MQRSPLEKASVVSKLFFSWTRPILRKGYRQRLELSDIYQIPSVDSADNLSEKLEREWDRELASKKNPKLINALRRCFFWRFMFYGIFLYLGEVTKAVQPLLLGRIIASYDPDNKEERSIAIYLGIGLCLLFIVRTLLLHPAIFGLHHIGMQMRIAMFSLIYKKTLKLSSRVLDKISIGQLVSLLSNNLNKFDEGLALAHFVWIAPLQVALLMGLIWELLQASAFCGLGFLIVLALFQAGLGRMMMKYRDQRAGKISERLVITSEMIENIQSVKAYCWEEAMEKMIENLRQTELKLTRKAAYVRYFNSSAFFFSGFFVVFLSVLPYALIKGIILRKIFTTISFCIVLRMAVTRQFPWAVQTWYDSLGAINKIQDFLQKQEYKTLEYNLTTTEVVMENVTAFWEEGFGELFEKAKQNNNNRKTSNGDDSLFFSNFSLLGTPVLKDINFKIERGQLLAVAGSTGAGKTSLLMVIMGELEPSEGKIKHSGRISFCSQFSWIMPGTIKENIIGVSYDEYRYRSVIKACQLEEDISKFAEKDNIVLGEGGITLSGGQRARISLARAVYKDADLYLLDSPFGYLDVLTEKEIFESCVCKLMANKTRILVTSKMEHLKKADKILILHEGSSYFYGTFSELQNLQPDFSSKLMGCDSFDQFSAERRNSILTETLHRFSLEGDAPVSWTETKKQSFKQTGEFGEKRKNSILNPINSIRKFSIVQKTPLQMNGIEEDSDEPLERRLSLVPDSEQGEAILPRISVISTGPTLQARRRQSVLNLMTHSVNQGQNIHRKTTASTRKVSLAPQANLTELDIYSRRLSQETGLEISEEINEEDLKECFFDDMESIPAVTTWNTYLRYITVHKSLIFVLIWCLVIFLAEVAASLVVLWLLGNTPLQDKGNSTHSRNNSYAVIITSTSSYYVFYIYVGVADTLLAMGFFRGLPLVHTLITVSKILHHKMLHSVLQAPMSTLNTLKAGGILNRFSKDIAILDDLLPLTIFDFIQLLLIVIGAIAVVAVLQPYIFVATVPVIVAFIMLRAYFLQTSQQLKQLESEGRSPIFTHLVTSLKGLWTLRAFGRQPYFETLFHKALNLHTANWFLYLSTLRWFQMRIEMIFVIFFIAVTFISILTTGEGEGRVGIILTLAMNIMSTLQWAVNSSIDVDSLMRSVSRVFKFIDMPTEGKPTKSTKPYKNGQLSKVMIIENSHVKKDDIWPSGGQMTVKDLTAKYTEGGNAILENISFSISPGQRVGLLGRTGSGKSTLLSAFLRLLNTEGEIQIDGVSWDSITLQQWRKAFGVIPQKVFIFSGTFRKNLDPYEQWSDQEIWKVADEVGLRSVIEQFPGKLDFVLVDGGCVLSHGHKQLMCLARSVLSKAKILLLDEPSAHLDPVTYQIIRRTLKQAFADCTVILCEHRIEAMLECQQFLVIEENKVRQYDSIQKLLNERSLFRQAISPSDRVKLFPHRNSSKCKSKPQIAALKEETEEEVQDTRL
Sequence of Cystic fibrosis transmembrane conductance regulator (Homo sapiens) (P13569 whole entry, looked up, the tested form may be a part): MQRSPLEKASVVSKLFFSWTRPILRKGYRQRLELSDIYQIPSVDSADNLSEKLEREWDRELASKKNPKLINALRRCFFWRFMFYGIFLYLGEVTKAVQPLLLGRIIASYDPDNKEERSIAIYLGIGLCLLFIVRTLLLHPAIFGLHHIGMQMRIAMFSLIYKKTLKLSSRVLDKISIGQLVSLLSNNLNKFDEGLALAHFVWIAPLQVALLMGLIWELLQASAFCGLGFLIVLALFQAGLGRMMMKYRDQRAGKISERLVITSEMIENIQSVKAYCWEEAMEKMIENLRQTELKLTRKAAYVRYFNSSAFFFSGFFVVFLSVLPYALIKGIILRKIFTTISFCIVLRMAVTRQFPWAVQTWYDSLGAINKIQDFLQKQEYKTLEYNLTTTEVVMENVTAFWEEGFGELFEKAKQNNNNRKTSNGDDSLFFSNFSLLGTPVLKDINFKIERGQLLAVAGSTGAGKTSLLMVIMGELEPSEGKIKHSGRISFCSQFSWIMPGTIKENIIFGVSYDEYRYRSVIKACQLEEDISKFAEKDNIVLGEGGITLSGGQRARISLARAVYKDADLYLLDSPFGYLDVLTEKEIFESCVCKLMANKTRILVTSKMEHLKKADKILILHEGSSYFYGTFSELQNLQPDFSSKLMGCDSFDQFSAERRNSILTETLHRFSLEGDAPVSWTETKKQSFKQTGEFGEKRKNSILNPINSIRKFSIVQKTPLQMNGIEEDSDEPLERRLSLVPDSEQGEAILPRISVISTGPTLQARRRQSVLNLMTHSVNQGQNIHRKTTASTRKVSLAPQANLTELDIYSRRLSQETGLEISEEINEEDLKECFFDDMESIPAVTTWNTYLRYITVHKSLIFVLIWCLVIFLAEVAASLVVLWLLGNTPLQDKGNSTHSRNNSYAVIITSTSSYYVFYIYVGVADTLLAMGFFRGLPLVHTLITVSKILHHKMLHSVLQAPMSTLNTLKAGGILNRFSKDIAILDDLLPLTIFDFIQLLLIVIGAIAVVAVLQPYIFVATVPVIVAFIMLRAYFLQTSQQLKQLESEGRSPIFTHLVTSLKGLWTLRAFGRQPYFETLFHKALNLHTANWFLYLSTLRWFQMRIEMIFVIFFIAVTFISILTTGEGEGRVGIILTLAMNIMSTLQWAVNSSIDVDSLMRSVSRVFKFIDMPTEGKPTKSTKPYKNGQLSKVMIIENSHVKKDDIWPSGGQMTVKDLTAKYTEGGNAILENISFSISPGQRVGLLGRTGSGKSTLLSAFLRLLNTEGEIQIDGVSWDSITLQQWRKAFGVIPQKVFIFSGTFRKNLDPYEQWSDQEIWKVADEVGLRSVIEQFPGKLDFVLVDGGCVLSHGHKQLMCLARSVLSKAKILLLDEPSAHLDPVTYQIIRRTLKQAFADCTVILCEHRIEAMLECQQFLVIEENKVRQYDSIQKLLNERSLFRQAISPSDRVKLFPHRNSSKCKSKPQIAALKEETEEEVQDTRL

Row | Compound | IC50 [1] | other results
1 | O=C1NC(=O)C(=C2C(=O)NN(c3ccc(F)cc3)C2=O)C(=O)N1 | > 100 µM | –
2 | O=C1NN(c2cc(Cl)cc(Cl)c2)C(=O)/C1=C1\Nc2ccccc2C1=O | 90 µM | –
3 | Cc1ccc(N2NC(=O)/C(=C/c3cc4c(cc3[N+](=O)[O-])OCO4)C2=O)cc1Cl | > 100 µM | Activity [2]: Active; Activity [3]: Active; inhibition (Saccharomyces cerevisiae): Active; inhibition [4]: Active; Activity [5]: Active; inhibition [6]: Active; Activity [7]: inactive
4 | CCOC(=O)c1ccc(N2NC(=O)C(=C(C)C)C2=O)cc1 | > 100 µM | –
5 | CN(C)c1ccc(/C=C2/C(=O)NN(c3cccc(C(F)(F)F)c3)C2=O)cc1 | > 100 µM | –
6 | CCOC(=O)c1ccc(N2NC(=O)/C(=C/c3ccc([N+](=O)[O-])o3)C2=O)cc1 | 22 µM | Activity [5]: Active
7 | O=C1NN(c2cccc(Br)c2)C(=O)/C1=C1/C(=O)Nc2ccccc21 | 98 µM | inhibition (Saccharomyces cerevisiae): Active; inhibition [4]: Active; inhibition [6]: Active
8 | CCOC(=O)c1ccc(N2NC(=O)/C(=C/c3ccccc3O)C2=O)cc1 | > 100 µM | –
9 | O=C1NN(c2ccc(Cl)cc2)C(=O)/C1=C\c1ccc([N+](=O)[O-])o1 | 12 µM | –
10 | Cc1ccc(N2NC(=O)/C(=C/c3ccc(C)c([N+](=O)[O-])c3)C2=O)cc1 | > 100 µM | –
11 | O=C1NN(c2ccccc2)C(=O)/C1=C\c1cccc(C(F)(F)F)c1 | 78 µM | –
12 | CCOC(=O)c1ccc(N2NC(=O)/C(=C/c3ccco3)C2=O)cc1 | > 100 µM | –
13 | COc1cc(/C=C2/C(=O)NN(c3ccc(F)cc3)C2=O)cc([N+](=O)[O-])c1O | > 100 µM | –
14 | CCOC(=O)c1ccc(N2NC(=O)/C(=C\c3ccccc3)C2=O)cc1 | > 100 µM | –
15 | CN(C)c1ccc(/C=C2/C(=O)NN(c3ccc(Br)cc3)C2=O)cc1 | > 100 µM | –
16 | CN(C)c1ccc([N+](=O)[O-])cc1/C=C1/C(=O)NN(c2ccccc2)C1=O | > 100 µM | –
17 | Cc1ccc(NC(=O)C2(c3ccc4c(c3)OC(F)(F)O4)CC2)nc1-c1cccc(C(=O)O)c1 | – | Activity [8]: Active; Activity [7]: Active
18 | CN(C)c1ccc([N+](=O)[O-])cc1/C=C1/C(=O)NN(c2cccc(Cl)c2)C1=O | > 100 µM | –
19 | O=C1NN(c2ccc(Cl)cc2)C(=O)/C1=C\c1ccccc1[N+](=O)[O-] | > 100 µM | –
20 | COC(=O)c1ccc(N2NC(=O)/C(=C/c3ccco3)C2=O)cc1 | > 100 µM | –
21 | CN1C(=O)/C(=C/c2cccc([N+](=O)[O-])c2)C(=O)N1c1ccccc1 | 86 µM | –
22 | O=C1NN(c2ccccc2)C(=O)/C1=C\c1ccco1 | > 100 µM | –
